According to ChEMBL document CHEMBL4229364, “Structure-activity relationships of 2, 4-disubstituted pyrimidines as dual ERα/VEGFR-2 ligands with anti-breast cancer activity” (Eur J Med Chem, 2018):
Blank lines part the entries; values can stand above or below the compound they belong to. The source made the active and inactive calls. The calls are words filed in the database; no cut-off is given here.

Columns and labels:
[1] = biological target: T1, Vascular endothelial growth factor receptor 2 (Homo sapiens, UniProt P35968); assay: Inhibition of VEGFR2 (unknown origin) using TK substrate after 1 hr by HTRF assay
T1 sequence (P35968 whole entry): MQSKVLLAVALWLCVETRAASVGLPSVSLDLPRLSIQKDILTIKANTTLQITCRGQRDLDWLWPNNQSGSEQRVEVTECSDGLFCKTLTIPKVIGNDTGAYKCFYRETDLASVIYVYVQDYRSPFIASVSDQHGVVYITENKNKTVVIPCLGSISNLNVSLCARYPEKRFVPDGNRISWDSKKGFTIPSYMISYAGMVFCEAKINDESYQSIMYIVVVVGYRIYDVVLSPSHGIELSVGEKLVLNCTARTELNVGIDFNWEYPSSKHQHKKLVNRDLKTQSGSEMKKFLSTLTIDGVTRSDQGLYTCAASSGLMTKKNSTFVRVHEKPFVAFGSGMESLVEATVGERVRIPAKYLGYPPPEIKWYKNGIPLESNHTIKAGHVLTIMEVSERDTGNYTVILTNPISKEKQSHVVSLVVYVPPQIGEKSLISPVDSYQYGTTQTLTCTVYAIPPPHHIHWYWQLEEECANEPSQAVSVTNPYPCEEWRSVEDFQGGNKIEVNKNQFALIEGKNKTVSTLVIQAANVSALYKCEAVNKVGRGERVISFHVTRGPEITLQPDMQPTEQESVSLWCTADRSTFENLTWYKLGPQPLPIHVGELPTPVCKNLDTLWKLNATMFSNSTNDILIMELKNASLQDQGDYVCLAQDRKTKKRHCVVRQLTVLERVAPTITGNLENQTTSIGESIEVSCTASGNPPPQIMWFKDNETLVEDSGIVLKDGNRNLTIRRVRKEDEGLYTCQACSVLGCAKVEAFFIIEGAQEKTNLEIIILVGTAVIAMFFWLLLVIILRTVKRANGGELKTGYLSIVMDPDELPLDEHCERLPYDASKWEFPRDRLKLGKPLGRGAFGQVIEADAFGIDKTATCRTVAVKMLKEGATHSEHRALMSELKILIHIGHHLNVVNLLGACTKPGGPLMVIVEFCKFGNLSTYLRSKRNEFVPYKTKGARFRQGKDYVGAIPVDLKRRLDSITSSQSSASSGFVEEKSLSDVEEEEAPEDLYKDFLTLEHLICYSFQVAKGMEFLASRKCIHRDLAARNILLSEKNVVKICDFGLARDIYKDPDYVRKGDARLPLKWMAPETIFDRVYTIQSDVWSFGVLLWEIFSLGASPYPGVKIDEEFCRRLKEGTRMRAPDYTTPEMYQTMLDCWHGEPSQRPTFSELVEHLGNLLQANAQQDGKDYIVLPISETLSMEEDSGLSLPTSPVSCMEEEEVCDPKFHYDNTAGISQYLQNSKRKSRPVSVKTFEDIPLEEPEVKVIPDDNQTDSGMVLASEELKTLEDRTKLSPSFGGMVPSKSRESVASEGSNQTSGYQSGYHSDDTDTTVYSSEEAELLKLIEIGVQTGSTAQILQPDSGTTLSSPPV

[2] = biological target: T1, Vascular endothelial growth factor receptor 2; settings: at 10 µM
Estrogen receptor = biological target: T2, Estrogen receptor (Homo sapiens, UniProt P03372); assay: Displacement of Fluormone ES2 Green from full length human ER-alpha expressed in insect cells after 2 hrs by fluorescence polarization assay
T2 sequence (P03372 whole entry): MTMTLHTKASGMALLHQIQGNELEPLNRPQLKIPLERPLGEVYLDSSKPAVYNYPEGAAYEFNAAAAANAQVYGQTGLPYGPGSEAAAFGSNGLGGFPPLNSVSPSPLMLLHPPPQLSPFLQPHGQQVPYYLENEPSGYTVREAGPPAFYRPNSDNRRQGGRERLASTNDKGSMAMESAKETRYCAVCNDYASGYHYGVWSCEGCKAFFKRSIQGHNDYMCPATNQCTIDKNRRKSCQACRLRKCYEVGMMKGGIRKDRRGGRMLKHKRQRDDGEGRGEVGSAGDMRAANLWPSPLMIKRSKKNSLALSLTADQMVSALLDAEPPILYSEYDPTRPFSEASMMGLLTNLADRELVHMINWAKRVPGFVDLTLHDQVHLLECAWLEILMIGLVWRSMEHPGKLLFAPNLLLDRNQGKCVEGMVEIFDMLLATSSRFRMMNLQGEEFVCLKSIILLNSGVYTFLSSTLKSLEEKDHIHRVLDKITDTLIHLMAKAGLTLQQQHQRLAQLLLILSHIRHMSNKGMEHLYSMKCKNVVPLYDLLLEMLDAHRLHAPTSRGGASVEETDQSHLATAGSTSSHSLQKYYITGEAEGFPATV

Ishikawa = assay: Antiproliferative activity against human Ishikawa cells after 48 hrs by MTT assay; type: functional, cell-based
Summary of the method: (§1)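 MTT assay. Cells were grown in RPMI1640 with 10% FBS and penicillin/streptomycin at 37°C, 5% CO2, seeded at 1×10^5/mL and rested 24 h. Compound was added at 4×10^-5 to 1×10^-6 mol/L for 48 h; controls received 1% DMSO. MTT (5 mg/mL) was added for 4 h in the dark and the formazan dissolved in DMSO. A490 was read and IC50 derived.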

MCF7 [3] = assay: Antiproliferative activity against human MCF7 cells after 48 hrs by MTT assay; type: functional, cell-based; settings: MCF7, 48 h; summary of the method: as §1
HUVEC = assay: Antiproliferative activity against HUVEC after 48 hrs by MTT assay; type: functional, cell-based; settings: Homo sapiens; summary of the method: as §1
MDA-MB-231 = assay: Antiproliferative activity against human MDA-MB-231 cells after 48 hrs by MTT assay; type: functional, cell-based; summary of the method: as §1
MCF7 [4] = assay: Induction of apoptosis in human MCF7 cells assessed as necrtotic cells at 1 uM after 24 hrs by Annexin V-FITC/propidium iodide staining based flow cytometry (reference value: 2.05%); type: functional
MCF7 [5] = assay: Induction of apoptosis in human MCF7 cells assessed as live cells at 1 uM after 24 hrs by Annexin V-FITC/propidium iodide staining based flow cytometry (reference value: 87.5%); type: functional
MCF7 [6] = assay: Potency index, ratio of raloxifene IC50 to compound IC50 for antiproliferative activity against human MCF7 cells; type: functional
Summary of the method: (§2)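 Potency index is the reference drug's MCF-7 MTT IC50 divided by the compound's IC50. Reference drugs were tamoxifen or raloxifene. Cells received 48 h exposure over 4×10^-5 to 1×10^-6 mol/L with a 1% DMSO control, then A490 readout.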

[7] = biological target: Mitogen-activated protein kinase; ERK1/ERK2 (Homo sapiens) (UniProt P27361+P28482); assay: Inhibition of ERK1/ERK2 phosphorylation in human MCF7 cells at 0.5 uM after 24 hrs by Western blot analysis; type: cell-based
Mitogen-activated protein kinase; ERK1/ERK2 (Homo sapiens), sequence (P27361 whole entry, looked up): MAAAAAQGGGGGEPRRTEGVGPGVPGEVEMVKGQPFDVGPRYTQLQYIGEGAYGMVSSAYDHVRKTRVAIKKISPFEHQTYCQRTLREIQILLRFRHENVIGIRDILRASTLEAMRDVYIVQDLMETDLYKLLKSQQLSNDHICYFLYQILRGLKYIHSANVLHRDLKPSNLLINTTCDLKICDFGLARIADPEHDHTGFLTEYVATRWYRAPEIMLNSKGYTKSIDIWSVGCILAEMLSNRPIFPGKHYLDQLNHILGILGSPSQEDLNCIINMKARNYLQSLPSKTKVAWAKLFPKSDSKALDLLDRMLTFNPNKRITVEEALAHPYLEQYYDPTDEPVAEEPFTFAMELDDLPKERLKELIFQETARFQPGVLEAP
Mitogen-activated protein kinase; ERK1/ERK2 (Homo sapiens), sequence (P28482 whole entry, looked up): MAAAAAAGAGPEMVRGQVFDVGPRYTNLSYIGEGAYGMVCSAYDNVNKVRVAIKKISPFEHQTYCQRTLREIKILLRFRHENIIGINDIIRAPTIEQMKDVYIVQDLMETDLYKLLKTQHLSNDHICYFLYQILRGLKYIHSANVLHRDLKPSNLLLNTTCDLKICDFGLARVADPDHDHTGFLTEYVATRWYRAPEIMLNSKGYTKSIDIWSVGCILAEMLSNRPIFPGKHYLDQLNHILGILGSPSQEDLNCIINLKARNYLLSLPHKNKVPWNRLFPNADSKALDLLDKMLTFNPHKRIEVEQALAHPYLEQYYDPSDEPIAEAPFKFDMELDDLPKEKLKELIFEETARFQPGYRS

[8] = biological target: T3, Estrogen receptor (Homo sapiens) (UniProt P03372); assay: Antagonist activity at ERalpha in human MCF7 cells assessed as reduction in E2-induced progesterone receptor mRNA level at 0.4 uM by RT-PCR method; type: cell-based
T3 sequence (whole entry): T2 sequence (P03372 whole entry)
Summary of the method: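 Quantitative RT-PCR of progesterone receptor mRNA in MCF-7 cells. RNA was reverse transcribed to cDNA and amplified with SYBR Green: 95°C 2 min, then 40 cycles of 95°C 10 s, 60°C 30 s, 95°C 10 s. Signal was normalized to GAPDH and quantified by ΔΔCT. Values are mean ± SD, n=3, compared against the E2 group.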

MCF7 [9] = assay: Induction of apoptosis in human MCF7 cells assessed as late apoptotic cells at 0.5 uM after 24 hrs by Annexin V-FITC/propidium iodide staining based flow cytometry (reference value: 6.01%); type: functional
[10] = biological target: RAF proto-oncogene serine/threonine-protein kinase (Homo sapiens) (UniProt P04049); assay: Inhibition of RAF1 phosphorylation in human MCF7 cells at 0.5 uM after 24 hrs by Western blot analysis; type: cell-based
RAF proto-oncogene serine/threonine-protein kinase (Homo sapiens), sequence (P04049 whole entry): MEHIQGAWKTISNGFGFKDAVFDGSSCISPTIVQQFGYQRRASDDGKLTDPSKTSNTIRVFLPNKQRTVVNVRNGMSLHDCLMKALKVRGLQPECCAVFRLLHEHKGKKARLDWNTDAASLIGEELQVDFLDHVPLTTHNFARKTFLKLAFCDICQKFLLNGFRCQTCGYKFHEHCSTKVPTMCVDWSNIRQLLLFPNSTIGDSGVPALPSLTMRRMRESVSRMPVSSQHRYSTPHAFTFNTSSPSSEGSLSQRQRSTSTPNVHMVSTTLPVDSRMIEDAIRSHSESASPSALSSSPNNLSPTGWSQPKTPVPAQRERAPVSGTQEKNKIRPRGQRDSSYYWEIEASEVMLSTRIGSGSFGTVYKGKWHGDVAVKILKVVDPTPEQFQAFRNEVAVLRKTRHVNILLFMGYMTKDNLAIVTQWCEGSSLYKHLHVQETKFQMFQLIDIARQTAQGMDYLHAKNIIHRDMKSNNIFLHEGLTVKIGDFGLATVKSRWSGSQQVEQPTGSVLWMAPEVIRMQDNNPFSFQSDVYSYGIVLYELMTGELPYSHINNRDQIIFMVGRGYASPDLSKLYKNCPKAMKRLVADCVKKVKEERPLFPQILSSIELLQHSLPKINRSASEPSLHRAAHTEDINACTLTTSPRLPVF

T47D = assay: Antiproliferative activity against human T47D cells after 48 hrs by MTT assay; type: functional, cell-based; summary of the method: as §1
MCF7 [11] = assay: Induction of apoptosis in human MCF7 cells assessed as early apoptotic cells at 1 uM after 24 hrs by Annexin V-FITC/propidium iodide staining based flow cytometry (reference value: 4.46%); type: functional
MCF7 [12] = assay: Induction of apoptosis in human MCF7 cells assessed as late apoptotic cells at 1 uM after 24 hrs by Annexin V-FITC/propidium iodide staining based flow cytometry (reference value: 6.01%); type: functional
MCF7 [13] = assay: Potency index, ratio of tamoxifen IC50 to compound IC50 for antiproliferative activity against human MCF7 cells; type: functional; summary of the method: as §2
Chorioallantoic membrane = assay: In vivo antiangiogenic activity in chicken egg chorioallantoic membrane after 72 hrs; type: functional, organism-based; settings: Gallus gallus
Summary of the method: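 Chick CAM assay. Fertilized eggs were incubated 7 days at 37°C, then a window of about 1 cm² was opened in the shell. […] Eggs were incubated a further 72 h at 37°C and 60% humidity. CAM was fixed in acetone/ethanol for 10 min and vessels imaged.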

MCF7 [14] = assay: Effect on total RAF1 protein expression in human MCF7 cells at 0.5 uM after 24 hrs by Western blot analysis; type: ADME, cell-based; settings: mcf7, 24 h
MCF7 [15] = assay: Induction of apoptosis in human MCF7 cells assessed as necrtotic cells at 0.5 uM after 24 hrs by Annexin V-FITC/propidium iodide staining based flow cytometry (reference value: 2.05%); type: functional
MCF7 [16] = assay: Induction of apoptosis in human MCF7 cells after 24 hrs by Annexin V-FITC/propidium iodide staining based flow cytometry; type: functional, cell-based
[17] = biological target: T1, Vascular endothelial growth factor receptor 2; settings: HUVEC, at 1 µM
MCF7 [18] = assay: Induction of apoptosis in human MCF7 cells assessed as live cells at 0.5 uM after 24 hrs by Annexin V-FITC/propidium iodide staining based flow cytometry (reference value: 87.5%); type: functional
MCF7 [19] = assay: Antimigratory activity against human MCF7 cells at 0.5 to 1 uM after 48 hrs by crystal violet staining based microscopic method; type: functional, cell-based
Summary of the method: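 Transwell assay on Matrigel-coated membranes, 5×10^4 cells per well. Cells were treated at plating. After 24 h the invading cells were fixed, with 48 h seeding. Cells were stained with crystal violet (0.1% in 20% methanol) and counted by microscopy. Treatments were 0.5 and 1 µM, with DMSO as vehicle control.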

MCF7 [20] = assay: Induction of apoptosis in human MCF7 cells assessed as early apoptotic cells at 0.5 uM after 24 hrs by Annexin V-FITC/propidium iodide staining based flow cytometry (reference value: 4.46%); type: functional

IC50 [1]: > 1 µM | inhibition [2]: 80% | IC50 (Estrogen receptor): 5.13 µM | IC50 (MCF7 [3]): 49.6 µM
SMILES: CCN(CC)CCOc1ccc(Oc2cc(Cl)nc(-c3ccc(OC)cc3)n2)cc1
IC50 (Ishikawa): 24.9 µM | IC50 (HUVEC): 23.3 µM

IC50 [1]: 0.174 µM | inhibition [2]: 89.7% | IC50 (Estrogen receptor): 4.74 µM | IC50 (MCF7 [3]): 36.8 µM
SMILES: CCN(CC)CCOc1ccc(Nc2cc(Cl)nc(-c3ccc(OC)cc3)n2)cc1
IC50 (Ishikawa): 11.7 µM | IC50 (HUVEC): 9.24 µM

IC50 [1]: > 1 µM | inhibition [2]: 40.2% | IC50 (MCF7 [3]): > 40 µM
SMILES: CCN(CC)CC(=O)Nc1ccc(Nc2nc(-c3ccc(OC)cc3)nc(Cl)c2-c2ccccc2)cc1
IC50 (Ishikawa): > 40 µM | IC50 (HUVEC): > 40 µM

IC50 [1]: > 1 µM | inhibition [2]: 44% | IC50 (MCF7 [3]): > 40 µM
SMILES: CCN(CC)CC(=O)Nc1ccc(Nc2cc(Cl)nc(-c3ccc(OC)cc3)n2)cc1
IC50 (Ishikawa): 5.81 µM | IC50 (HUVEC): 15 µM

IC50 [1]: > 1 µM | inhibition [2]: 61.3% | IC50 (Estrogen receptor): 2.86 µM | IC50 (MCF7 [3]): 23.4 µM
SMILES: COc1ccc(-c2nc(Cl)cc(Nc3ccc(NC(=O)CN4CCCC4)cc3)n2)cc1
IC50 (Ishikawa): 18.4 µM | IC50 (HUVEC): 4.82 µM

IC50 [1]: > 1 µM | inhibition [2]: 51.9% | IC50 (MCF7 [3]): 43.7 µM
SMILES: COc1ccc(-c2nc(Cl)cc(Nc3ccc(OCCN4CCCC4)cc3)n2)cc1
IC50 (Ishikawa): 17.3 µM | IC50 (HUVEC): 11.3 µM

IC50 [1]: > 1 µM | inhibition [2]: 50.8% | IC50 (MCF7 [3]): 17.7 µM
SMILES: COc1ccc(-c2nc(Cl)c(-c3ccccc3)c(Nc3ccc(NC(=O)CN(C)C)cc3)n2)cc1
IC50 (Ishikawa): 17.1 µM | IC50 (HUVEC): 10.3 µM

IC50 [1]: 0.203 µM | inhibition [2]: 87.3% | IC50 (MCF7 [3]): > 40 µM
SMILES: COc1ccc(-c2nc(Cl)c(-c3ccccc3)c(Nc3ccc(NC(=O)CN4CCCC4)cc3)n2)cc1
IC50 (Ishikawa): > 40 µM | IC50 (HUVEC): > 40 µM

IC50 (MDA-MB-231; MDA-MB-231, 48 h): 3.81 µM | IC50 [1]: 0.085 µM | inhibition [7]: Active | inhibition [2]: 91.1% | IC50 (Estrogen receptor): 1.64 µM | inhibition [8]: Active | inhibition [10]: Active | IC50 (T47D): 2.73 µM | IC50 (MCF7 [3]): 0.81 µM | inhibition [17]: Active
SMILES: Oc1ccc(-c2nc(Cl)c(-c3ccccc3)c(Oc3ccc(OCCN4CCCC4)cc3)n2)cc1
Activity (MDA-MB-231): Dose-dependent effect | Activity (MCF7 [4]): 0.9% | Activity (MCF7 [5]): 65.7% | Ratio IC50 (MCF7 [6]): 16 | Activity (MCF7 [9]): 14.5% | Activity (T47D): Dose-dependent effect | Activity (MCF7 [11]): 5.49% | Activity (MCF7 [12]): 28% | Ratio IC50 (MCF7 [13]): 19 - 20 | IC50 (Ishikawa): 5.93 µM | Activity (Chorioallantoic membrane): Dose-dependent effect | Activity (MCF7 [14]): Non-Toxic | Activity (MCF7 [15]): 1.11% | Activity (MCF7 [16]): Dose-dependent effect | IC50 (HUVEC): 4.57 µM | Activity (MCF7 [18]): 75.5% | Activity (MCF7 [19]): Active | Activity (MCF7 [20]): 8.89%

IC50 [1]: > 1 µM | inhibition [2]: 66.2% | IC50 (MCF7 [3]): > 40 µM
SMILES: COc1ccc(-c2nc(Cl)cc(Nc3ccc(NC(=O)CN(C)C)cc3)n2)cc1
IC50 (Ishikawa): > 40 µM | IC50 (HUVEC): > 40 µM

IC50 (MCF7 [3]): 15.5 µM
SMILES: CC/C(=C(\c1ccccc1)c1ccc(OCCN(C)C)cc1)c1ccccc1 [TAMOXIFEN]
IC50 (Ishikawa): 26.5 µM

IC50 [1]: > 1 µM | inhibition [2]: 39.8% | IC50 (Estrogen receptor): 6.22 µM | IC50 (MCF7 [3]): 21.3 µM
SMILES: COc1ccc(-c2nc(Cl)cc(Oc3ccc(OCCN4CCCC4)cc3)n2)cc1
IC50 (Ishikawa): 25.5 µM | IC50 (HUVEC): 15.8 µM
